ChEMBL document CHEMBL5058577, “EUbOPEN Chemogenomics Library 2 (Multiplex)” (2022)

System: Fibroblast
Assay: Multiplex assay against human fibroblast
Assay type: toxicity, cell-based
How it was run: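 Compound was added to live cells that had been stained at seeding with Hoechst33342, BioTracker Green Microtubule Cytoskeleton Dye, MitoTracker Red and Annexin V Alexa Fluor 680, and imaging followed on a CQ1 microscope at 37°C and 5% CO2. CellPathfinder machine-learning gating divided cells into Hoechst high-intensity objects or normal cells, normal cells into healthy, pyknosed or fragmented nuclei, and pyknosed cells into mitotic or apoptotic. Tubulin, mitochondrial-mass and membrane-permeability phenotypes are per cents of healthy-nucleus cells.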

[1] = 12 h, 1 µM, compound concentration 1 uM, replicate 1
[2] = 12 h, 1 µM, compound concentration 1 uM, replicate 2
[3] = 12 h, 10 µM, compound concentration 10 uM, replicate 1
[4] = 12 h, 10 µM, compound concentration 10 uM, replicate 2
[5] = 24 h, 1 µM, compound concentration 1 uM, replicate 1
[6] = 24 h, 1 µM, compound concentration 1 uM, replicate 2
[7] = 24 h, 10 µM, compound concentration 10 uM, replicate 1
[8] = 24 h, 10 µM, compound concentration 10 uM, replicate 2
[9] = 48 h, 1 µM, compound concentration 1 uM, replicate 1
[10] = 48 h, 1 µM, compound concentration 1 uM, replicate 2
[11] = 48 h, 10 µM, compound concentration 10 uM, replicate 1
[12] = 48 h, 10 µM, compound concentration 10 uM, replicate 2

## CCCCC(=O)N(Cc1ccc(-c2ccccc2-c2nnn[nH]2)cc1)[C@H](C(=O)O)C(C)C
[1]
  Population Apoptotic (%): 45%
  Population Fragmented Nuclei (%): 9%
  Population Healthy Nuclei (%): 74%
  Population Hoechst High Intensity Objects (%): 4%
  Population Membrane Permeable-Phenotype (%): 0%
  Population Mitochondria Different-Phenotype (%): 0%
  Population Mitotic Cells (%): 54%
  Population Normal (%): 95%
  Population Pyknosed Nuclei (%): 16%
  Population Tubulin-Different-Phenotype (%): 20%
  Total Cell Count: 143
[2]
  Population Apoptotic (%): 44%
  Population Fragmented Nuclei (%): 21%
  Population Healthy Nuclei (%): 54%
  Population Hoechst High Intensity Objects (%): 3%
  Population Membrane Permeable-Phenotype (%): 8%
  Population Mitochondria Different-Phenotype (%): 6%
  Population Mitotic Cells (%): 55%
  Population Normal (%): 96%
  Population Pyknosed Nuclei (%): 24%
  Population Tubulin-Different-Phenotype (%): 36%
  Total Cell Count: 156
[3]
  Population Apoptotic (%): 37%
  Population Fragmented Nuclei (%): 20%
  Population Healthy Nuclei (%): 56%
  Population Hoechst High Intensity Objects (%): 0%
  Population Membrane Permeable-Phenotype (%): 3%
  Population Mitochondria Different-Phenotype (%): 3%
  Population Mitotic Cells (%): 62%
  Population Normal (%): 100%
  Population Pyknosed Nuclei (%): 22%
  Population Tubulin-Different-Phenotype (%): 23%
  Total Cell Count: 106
[4]
  Population Fragmented Nuclei (%): 27%
  Population Healthy Nuclei (%): 42%
  Population Hoechst High Intensity Objects (%): 3%
  Population Membrane Permeable-Phenotype (%): 11%
  Population Mitochondria Different-Phenotype (%): 11%
  Population Normal (%): 96%
  Population Pyknosed Nuclei (%): 29%
  Population Tubulin-Different-Phenotype (%): 51%
  Total Cell Count: 130
[5]
  Population Apoptotic (%): 66%
  Population Fragmented Nuclei (%): 15%
  Population Healthy Nuclei (%): 70%
  Population Hoechst High Intensity Objects (%): 0%
  Population Membrane Permeable-Phenotype (%): 1%
  Population Mitochondria Different-Phenotype (%): 2%
  Population Mitotic Cells (%): 33%
  Population Normal (%): 99%
  Population Pyknosed Nuclei (%): 14%
  Population Tubulin-Different-Phenotype (%): 17%
  Total Cell Count: 146
[6]
  Population Apoptotic (%): 38%
  Population Fragmented Nuclei (%): 21%
  Population Healthy Nuclei (%): 52%
  Population Hoechst High Intensity Objects (%): 2%
  Population Membrane Permeable-Phenotype (%): 2%
  Population Mitochondria Different-Phenotype (%): 1%
  Population Mitotic Cells (%): 61%
  Population Normal (%): 97%
  Population Pyknosed Nuclei (%): 25%
  Population Tubulin-Different-Phenotype (%): 25%
  Total Cell Count: 145
[7]
  Population Apoptotic (%): 48%
  Population Fragmented Nuclei (%): 18%
  Population Healthy Nuclei (%): 56%
  Population Hoechst High Intensity Objects (%): 2%
  Population Membrane Permeable-Phenotype (%): 0%
  Population Mitochondria Different-Phenotype (%): 1%
  Population Mitotic Cells (%): 51%
  Population Normal (%): 97%
  Population Pyknosed Nuclei (%): 25%
  Population Tubulin-Different-Phenotype (%): 31%
  Total Cell Count: 110
[8]
  Population Apoptotic (%): 35%
  Population Fragmented Nuclei (%): 25%
  Population Healthy Nuclei (%): 44%
  Population Hoechst High Intensity Objects (%): 4%
  Population Membrane Permeable-Phenotype (%): 9%
  Population Mitochondria Different-Phenotype (%): 10%
  Population Mitotic Cells (%): 64%
  Population Normal (%): 95%
  Population Pyknosed Nuclei (%): 29%
  Population Tubulin-Different-Phenotype (%): 65%
  Total Cell Count: 130
[9]
  Population Apoptotic (%): 80%
  Population Fragmented Nuclei (%): 18%
  Population Healthy Nuclei (%): 71%
  Population Hoechst High Intensity Objects (%): 6%
  Population Membrane Permeable-Phenotype (%): 0%
  Population Mitochondria Different-Phenotype (%): 1%
  Population Mitotic Cells (%): 20%
  Population Normal (%): 93%
  Population Pyknosed Nuclei (%): 10%
  Population Tubulin-Different-Phenotype (%): 17%
  Total Cell Count: 153
[10]
  Population Apoptotic (%): 40%
  Population Fragmented Nuclei (%): 27%
  Population Healthy Nuclei (%): 51%
  Population Hoechst High Intensity Objects (%): 3%
  Population Membrane Permeable-Phenotype (%): 1%
  Population Mitochondria Different-Phenotype (%): 3%
  Population Mitotic Cells (%): 59%
  Population Normal (%): 96%
  Population Pyknosed Nuclei (%): 21%
  Population Tubulin-Different-Phenotype (%): 33%
  Total Cell Count: 155
[11]
  Population Apoptotic (%): 64%
  Population Fragmented Nuclei (%): 28%
  Population Healthy Nuclei (%): 56%
  Population Hoechst High Intensity Objects (%): 4%
  Population Membrane Permeable-Phenotype (%): 0%
  Population Mitochondria Different-Phenotype (%): 5%
  Population Mitotic Cells (%): 35%
  Population Normal (%): 95%
  Population Pyknosed Nuclei (%): 15%
  Population Tubulin-Different-Phenotype (%): 30%
  Total Cell Count: 112
[12]
  Population Apoptotic (%): 57%
  Population Fragmented Nuclei (%): 39%
  Population Healthy Nuclei (%): 39%
  Population Membrane Permeable-Phenotype (%): 7%
  Population Mitotic Cells (%): 42%
  Population Pyknosed Nuclei (%): 20%
  Population Tubulin-Different-Phenotype (%): 69%
  Total Cell Count: 141
